Source: PMC6396318 (Journal of the American Chemical Society, 2019)
Like-named read-outs stand apart in the source and are kept apart here. Marks after values point to notes of the source that are not given here.

How the values were obtained:
[1] = Indiscriminate thiol reactivity assay with cysteine; type: physicochemical; conditions: for Cysteine adduct formation: incubated with cysteine for 23 h, LC–MS; for Cysteine adduct pH 5.5 / Cysteine adduct pH 7.5 / Cysteine adduct pH 8.0: 23 h incubation with 10 mM cysteine at 37 °C, LC–MS UV trace
Summary of the method: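 Test compound was incubated with 10 mM cysteine in buffer at pH 5.5, 7.5 or 8.0 for 23 h at 37 °C. Cysteine adduct formation was quantified from the LC–MS UV trace.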

[2] = Indiscriminate thiol reactivity assay with GSH; type: physicochemical; conditions: 23 h incubation with 5 mM GSH at 37 °C, LC–MS UV trace
Summary of the method: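 Test compound was incubated with 5 mM GSH in buffer at 37 °C for 23 h. Adduct formation was quantified from the LC–MS UV trace.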

hCatK [3] = molecular target: T1, hCatK (Homo sapiens, UniProt P43235); assay: Kinetic evaluation of covalent inhibitors; type: biochemical
T1 sequence (P43235 115-329): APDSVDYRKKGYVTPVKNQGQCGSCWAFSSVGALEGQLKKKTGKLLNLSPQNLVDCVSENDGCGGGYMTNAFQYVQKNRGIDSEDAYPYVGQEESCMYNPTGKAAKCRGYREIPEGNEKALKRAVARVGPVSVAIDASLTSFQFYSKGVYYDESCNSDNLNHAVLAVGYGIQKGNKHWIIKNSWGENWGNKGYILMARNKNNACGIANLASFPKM
Summary of the method: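 Recombinant hCatK (100 pM) was used with 4 μM Z-FR-AMC at 26 °C. The reaction was started by adding enzyme to substrate plus test compound. Progress curves of substrate hydrolysis were fitted to derive kinetic constants. Values are mean ± SD of one representative experiment measured in triplicate.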

hCatK [4] = molecular target: T1, hCatK; assay: In vitro inhibition assay, fluorogenic substrate; type: biochemical
Summary of the method: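 Fluorogenic substrate was then added and proteolytic activity read. Values are mean ± SD of one representative experiment measured in triplicate. Selectivity was taken from IC50 values across these proteases.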

hCatK [5] = molecular target: T1, hCatK; assay: Reversibility of inhibition; type: biochemical; conditions: 300-fold dilution into Z-FR-AMC
Summary of the method: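 Jump dilution: recombinant hCatK was preincubated with test compound at high concentration to fully occupy the active site. The mixture was then diluted 300-fold into Z-FR-AMC solution. Progress curves of hCatK activity were recorded to detect recovery of substrate hydrolysis. E-64 served as control.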

human osteoclasts (OCs) [6] = assay: Bone resorption by osteoclasts cultured on cortical bone slices; type: cell-based
Summary of the method: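 Human CD14+ monocytes were seeded on bone slices, with M-CSF added on day 0 and RANKL on day 3 to drive osteoclast maturation. Medium containing test compound or DMSO was refreshed on days 7, 10, 13 and 16. On day 21 the cells were washed off and lysed. Resorption pits (trenches vs pits) were stained with Coomassie Brilliant Blue, and total resorption area was quantified.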

CatK [7] = molecular target: T2, CatK (Homo sapiens, UniProt P43235); assay: Cathepsin K activity in osteoclast lysates; type: cell-based; conditions: lysates treated with BMV109; increase with ODN ascribed to displacement by probe
T2 sequence (P43235 115-329): T1 sequence (P43235 115-329)

human osteoclasts (OCs) [8] = assay: TRAcP staining and counting of mature OCs on plastic; type: cell-based; conditions: highest concentrations
[9] = cited from earlier work
rodentCatK = conditions: mice and rats; cited from earlier work
[10] = cited from earlier work; remark: listed apart in the source
CatK [11] = conditions: 100 nM; cited from earlier work
[12] = 100 pM hCatK, 4 μM Z-FR-AMC, 26 °C, reversible covalent

| SMILES | Cysteine adduct pH 5.5 [1] [%] | Cysteine adduct pH 7.5 [1] [%] | Cysteine adduct pH 8.0 [1] [%] | GSH adduct pH 7.5 [2] | Cysteine adduct formation [1] | further results |
| --- | --- | --- | --- | --- | --- | --- |
| CC#CC(=O)N1CCC[C@H]1c1nc(-c2ccc(C(=O)Nc3ccccn3)cc2)c2c(N)nccn12 [Acalabrutinib] | 19 | 98 | 97 | 95% | observed | – |
| CN(C)C/C=C/C(=O)Nc1cc2c(Nc3ccc(F)c(Cl)c3)ncnc2cc1O[C@H]1CCOC1 [Afatinib] | 92 | 98 | 95 | 94% | adduct formation that increases upon increasing the pH of the buffer | – |
| CC(C)C[C@H](NC(=O)[C@H]1O[C@@H]1C(=O)O)C(=O)NCCCCN=C(N)N [Compound E-64, E-64] | <1 | 68 | 79 | 64% | adduct formation that increases upon increasing the pH of the buffer | Ki (hCatK [3]; 100 pM hCatK, 4 μM Z-FR-AMC, 26 °C, irreversible covalent, mean ± SD): 11 ± 1.6 nM |

Now from value to compound, other results behind:

| Cysteine adduct pH 5.5 [1] [%] | Cysteine adduct pH 7.5 [1] [%] | Cysteine adduct pH 8.0 [1] [%] | GSH adduct pH 7.5 [2] | SMILES | Cysteine adduct formation [1] | further results |
| --- | --- | --- | --- | --- | --- | --- |
| 9 | 99 | 96 | 91% | C=CC(=O)N1CCC[C@@H](n2nc(-c3ccc(Oc4ccccc4)cc3)c3c(N)ncnc32)C1 [Ibrutinib] | adduct formation that increases upon increasing the pH of the buffer | – |
| <1 | 17 | 48 | 0%^b | CC(C)(F)C[C@H](N[C@@H](c1ccc(-c2ccc(S(C)(=O)=O)cc2)cc1)C(F)(F)F)C(=O)NC1(C#N)CC1 [ODN, odanacatib] | adduct formation that increases upon increasing the pH of the buffer | IC50 (hCatK [4]): < 1 nM; Selectivity for CatK over related human cathepsins (hCatK [4]; from IC50 values of Table 2): selective for hCatK; Ki (hCatK [3]): 3.8 ± 2.7 nM; k5 (rate of covalent bond formation) (hCatK [3]; [12]): 0.12 ± 0.026 min⁻¹; k6 (rate of covalent bond dissociation) (hCatK [3]; [12]): 0.033 ± 0.0077 min⁻¹; Reversibility of hCatK inhibition (hCatK [5]): (fast) reversible inhibitor; Bone resorption morphology at 3 nM (human osteoclasts (OCs) [6]; 3 nM, 21 days culture, Coomassie staining): deep trenches; Bone resorption morphology at 15 nM (human osteoclasts (OCs) [6]; 15 nM, 21 days culture, Coomassie staining): shallow pits; Effective dose / concentrations inhibiting bone resorption (human osteoclasts (OCs) [6]; 21 days culture on bone slices): around 15 nM; Mature CatK activity in OC lysates (BMV109 labeling) (CatK [7]): strong increase of mature CatK activity; Number of OCs cultured on plastic (human osteoclasts (OCs) [8]): increase in the number of OCs; half-life [9]: 66 to 93 h; Reduction of apparent potency on rodentCatK compared to humanCatK (rodentCatK): up to 182 fold; Side effects in phase III clinical trials [10]: increased stroke risks and cardiovascular events; CatK expression upon ODN treatment (CatK [11]): significant increase in CatK expression; Number of OCs upon ODN treatment (CatK [11]): without an increase in the number of OCs |
